Experimental data: ChEMBL document CHEMBL5030531, “Synthetic Glycolipids as Molecular Vaccine Adjuvants: Mechanism of Action in Human Cells and In Vivo Activity” (J Med Chem, 2021)
The source made the active and inactive calls. The rule behind the calls is not given here.

Key:
[1] = target: Toll-like receptor 4 (Homo sapiens) (UniProt O00206); assay: Antagonist activity at human TLR4 in LPS-stimulated HEK-Blue hTLR4 cells assessed as inhibition of LPS-induced SEAP production at 0.1 to 25 uM incubated for 18 hrs by QUANTI-blue assay; details: dose 0.1-25 µM
Chain of Toll-like receptor 4 (Homo sapiens) (O00206 whole entry): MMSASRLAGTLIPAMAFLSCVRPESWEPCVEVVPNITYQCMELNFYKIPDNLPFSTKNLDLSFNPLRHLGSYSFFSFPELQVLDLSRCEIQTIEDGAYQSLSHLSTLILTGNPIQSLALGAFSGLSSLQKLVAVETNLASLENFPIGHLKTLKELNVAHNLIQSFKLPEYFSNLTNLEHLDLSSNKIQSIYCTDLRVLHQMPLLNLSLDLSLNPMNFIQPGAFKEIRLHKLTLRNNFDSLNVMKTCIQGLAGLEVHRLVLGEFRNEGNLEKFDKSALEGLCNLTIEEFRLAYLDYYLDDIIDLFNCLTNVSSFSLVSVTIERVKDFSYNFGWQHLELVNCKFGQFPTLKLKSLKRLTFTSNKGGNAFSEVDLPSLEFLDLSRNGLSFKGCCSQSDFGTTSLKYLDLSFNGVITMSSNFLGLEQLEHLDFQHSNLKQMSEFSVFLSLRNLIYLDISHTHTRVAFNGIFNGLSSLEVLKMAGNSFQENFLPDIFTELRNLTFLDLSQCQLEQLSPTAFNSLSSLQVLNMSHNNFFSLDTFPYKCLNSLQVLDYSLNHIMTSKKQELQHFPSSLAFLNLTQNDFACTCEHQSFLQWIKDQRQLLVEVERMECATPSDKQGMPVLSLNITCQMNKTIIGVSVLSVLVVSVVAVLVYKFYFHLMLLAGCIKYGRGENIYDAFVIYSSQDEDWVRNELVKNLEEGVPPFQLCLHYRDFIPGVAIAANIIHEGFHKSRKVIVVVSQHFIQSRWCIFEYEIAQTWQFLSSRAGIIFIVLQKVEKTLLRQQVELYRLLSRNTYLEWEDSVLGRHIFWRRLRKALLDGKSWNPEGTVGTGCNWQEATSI

[2] = Toxicity in C57BL/6 […] assessed as effect on body weight at 10 ug measured daily for 7 days; details: mouse, in vivo, 168 h; dose 10 µg, time 7 day
Summary of the method: (§1)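 Six-week-old female C57BL/6 mice were injected subcutaneously in the flank with 10 μg adjuvant in 50 μL PBS. Mice were monitored and weighed daily for 7 days, with injection-site response and alertness noted. Group size is n = 3 per treatment in the methods and n = 4 in the figure legend.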

[3] = target: Myeloid differentiation primary response protein MyD88 (Homo sapiens) (UniProt Q99836); assay: Activation of MyD88 dependent pathway in human THP-1 derived macrophages assessed as increase in NF-kappaB p65 phosphorylation at 10 uM measured after 1 hr by immunoblotting analysis; format: tissue-based; details: Macrophage, filed as activator
Chain of Myeloid differentiation primary response protein MyD88 (Homo sapiens) (Q99836 whole entry): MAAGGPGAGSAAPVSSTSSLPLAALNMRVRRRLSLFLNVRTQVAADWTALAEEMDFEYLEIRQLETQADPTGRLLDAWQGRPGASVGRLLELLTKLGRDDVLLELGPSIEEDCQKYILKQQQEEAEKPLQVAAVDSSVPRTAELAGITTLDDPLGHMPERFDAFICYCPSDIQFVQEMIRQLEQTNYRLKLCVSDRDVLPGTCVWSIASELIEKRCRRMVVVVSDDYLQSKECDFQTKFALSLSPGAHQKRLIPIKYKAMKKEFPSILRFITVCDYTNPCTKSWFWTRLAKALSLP
Summary of the method: (§2)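 PMA-differentiated THP-1 macrophages treated with compound at 10 μM (S-LPS 100 ng/mL, MPLA 1 μg/mL as references) and harvested at set times. RIPA lysates with protease/phosphatase inhibitors separated by SDS-PAGE, transferred to PVDF and probed for phospho-p65 (Ser536) and phospho-p38 (Thr180/Tyr182) with β-actin as loading control. Detection by chemiluminescence, densitometry; representative of at least two experiments.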

[4] = system: Macrophage; assay: Activation of TRIF dependent pathway in human THP-1 derived macrophages assessed as increase in IRF3 phosphorylation at 10 uM measured up to 3 hrs by immunoblotting analysis; format: tissue-based; details: time hrs <=3
Summary of the method: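 Differentiated THP-1 macrophages exposed to compound at 10 μM, alongside S-LPS and R-LPS (100 ng/mL each) and MPLA (1 μg/mL), and collected over a time course. Lysates were immunoblotted for phospho-IRF3 (Ser386) with β-actin as loading control and detected by chemiluminescence.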

[5] = system: Macrophage; assay: Induction of IL-1beta production in human THP-1 derived macrophages assessed as accumulation of IL-1beta precursor in cell lysates at 20 uM measured up to 18 hrs by ELISA; format: functional, subcellular; details: time hrs <=18
Summary of the method: (§3)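 Differentiated THP-1 macrophages treated with compound at 20 μM (S-LPS, R-LPS 100 ng/mL; MPLA 1 μg/mL) for 3, 6 and 18 h. IL-1β measured by ELISA in both cell lysates and supernatants; n = 3, one-way ANOVA versus untreated.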

[6] = target: T1, Toll-like receptor 4/MD-2 (Homo sapiens) (UniProt O00206+Q9Y6Y9); assay: Binding affinity to NTA sensor chip immobilized recombinant human TLR4/MD2 assessed as association rate constant by surface plasmon resonance analysis; format: protein-complex assay; details: filed as agonist
Summary of the method: (§4)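 Recombinant human TLR4/MD2 complex (20 μg/mL in 10 mM sodium acetate pH 4.0) amine-coupled to NTA chip after NiCl2 and EDC/NHS activation, ethanolamine-blocked. Analytes sonicated 15 min and diluted in PBS-P+ with 5% DMSO, injected over the series 4.34–69.50 μM or 5.34–85.50 μM. Regeneration 50 mM NaOH. Kinetics fitted to 1:1 model after solvent correction.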

[7] = system: HEK-Blue hTLR4; assay: Activation of AP-1 in LPS-stimulated HEK-Blue hTLR4 cells assessed as increase in release of SEAP reporter protein level incubated for 18 hrs by QUANTI-blue assay; format: cell-based; details: Homo sapiens, filed as activator
Summary of the method: (§5)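 HEK-Blue hTLR4 cells (HEK293 with CD14, TLR4, MD-2 and NF-κB/AP-1-driven SEAP) in DMEM/10% FBS, seeded overnight (37 °C, 5% CO2), washed, then exposed to compound 0.1–25 μM in fresh medium for 18 h. SEAP in supernatant read with QUANTI-Blue substrate (0.5–4 h, RT) at OD 630 nm. Normalized to 100 ng/mL S. minnesota smooth LPS; mean percentage of three independent experiments.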

[8] = target: T1, Toll-like receptor 4/MD-2 (Homo sapiens); assay: Binding affinity to NTA sensor chip immobilized recombinant human TLR4/MD2 assessed as maximum response by surface plasmon resonance analysis; format: protein-complex assay; details: filed as agonist
Summary of the method: as §4

[9] = system: Mus musculus; assay: Immuno-adjuvant activity in C57BL/6 mouse assessed as increase in levels of anti-ova total IgG in sera at 10 ug administered subcutaneously on day 1 and as booster dose on day 22 in presence of ovalbumin and […] by ELISA; format: functional, organism-based; details: dose 10.0 µg
Summary of the method: (§6)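 Female C57BL/6 mice (n = 8) given 50 μL s.c. in the flank of 500 μg endotoxin-depleted OVA mixed with 10 μg adjuvant in PBS. Booster on opposite flank day 22; OVA-only control group. Tail-vein sera taken days 21 and 41, serially diluted 1:100–1:12 800 and assayed by ELISA on OVA-coated plates (4 μg/mL). Detection with HRP anti-mouse IgG, TMB, A450.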

[10] = Toxicity in C57BL/6 […] assessed as state of alertness at 10 ug observed daily for 7 days; details: mouse, in vivo, 168 h; dose 10 µg, time 7 day
Summary of the method: as §1

[11] = target: Toll-like receptor 4 (Homo sapiens) (UniProt O00206); assay: Activation of human TLR4 in IL-1beta stimulated HEK-Blue Null cells assessed as NF-kappaB activation at 0.1 to 25 uM incubated for 18 hrs by QUANTI- blue assay; format: tissue-based; details: dose 0.1-25 µM
Summary of the method: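 HEK-Blue Null cells, which carry the SEAP reporter but lack LPS receptors, were given compound (0.1–25 μM) for 18 h. SEAP was read by QUANTI-Blue at OD 630 nm and normalized to 100 ng/mL human IL-1β as positive control. Results are the mean percentage of three independent experiments.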

[12] = target: T1, Toll-like receptor 4/MD-2 (Homo sapiens); assay: Binding affinity to NTA sensor chip immobilized recombinant human TLR4/MD2 assessed as dissociation rate kinetics by surface plasmon resonance analysis; format: protein-complex assay; details: filed as agonist
Summary of the method: as §4

[13] = system: Macrophage; assay: Activation of TRIF dependent pathway in human THP-1 derived macrophages assessed as increase in RSAD2 expression measured after 6 hrs; format: tissue-based
Summary of the method: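 RSAD2 mRNA in differentiated THP-1 macrophages after compound at 10 μM, measured by RT-qPCR (annealing 60 °C) with β-actin housekeeping gene. Expressed as ΔΔCt fold change versus untreated cells; n = 3, Wilcoxon test.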

[14] = system: Mus musculus; assay: Immuno-adjuvant activity in C57BL/6 mouse assessed as increase in levels of anti-ova total IgG in sera at 10 ug administered subcutaneously in presence of ovalbumin and measured 21 days post immunization by ELISA; format: functional, organism-based; details: dose 10.0 µg, time 21.0 day
Summary of the method: as §6

[15] = target: Myeloid differentiation primary response protein MyD88 (Homo sapiens) (UniProt Q99836); assay: Activation of MyD88 dependent pathway in human THP-1 derived macrophages assessed as increase in MAPK p38 phosphorylation at 10 uM measured after 1 hr by immunoblotting analysis; format: tissue-based; details: Macrophage, filed as activator
Summary of the method: as §2

[16] = target: Toll-like receptor 2 (Homo sapiens) (UniProt O60603); assay: Agonist activity human TLR2 in PAM2CSK4 stimulated HEK-Blue hTLR2 cells at 0.1 to 25 uM incubated for 18 hrs by QUANTI-blue assay; format: cell-based; details: dose 0.1-25 µM
Chain of Toll-like receptor 2 (Homo sapiens) (O60603 whole entry): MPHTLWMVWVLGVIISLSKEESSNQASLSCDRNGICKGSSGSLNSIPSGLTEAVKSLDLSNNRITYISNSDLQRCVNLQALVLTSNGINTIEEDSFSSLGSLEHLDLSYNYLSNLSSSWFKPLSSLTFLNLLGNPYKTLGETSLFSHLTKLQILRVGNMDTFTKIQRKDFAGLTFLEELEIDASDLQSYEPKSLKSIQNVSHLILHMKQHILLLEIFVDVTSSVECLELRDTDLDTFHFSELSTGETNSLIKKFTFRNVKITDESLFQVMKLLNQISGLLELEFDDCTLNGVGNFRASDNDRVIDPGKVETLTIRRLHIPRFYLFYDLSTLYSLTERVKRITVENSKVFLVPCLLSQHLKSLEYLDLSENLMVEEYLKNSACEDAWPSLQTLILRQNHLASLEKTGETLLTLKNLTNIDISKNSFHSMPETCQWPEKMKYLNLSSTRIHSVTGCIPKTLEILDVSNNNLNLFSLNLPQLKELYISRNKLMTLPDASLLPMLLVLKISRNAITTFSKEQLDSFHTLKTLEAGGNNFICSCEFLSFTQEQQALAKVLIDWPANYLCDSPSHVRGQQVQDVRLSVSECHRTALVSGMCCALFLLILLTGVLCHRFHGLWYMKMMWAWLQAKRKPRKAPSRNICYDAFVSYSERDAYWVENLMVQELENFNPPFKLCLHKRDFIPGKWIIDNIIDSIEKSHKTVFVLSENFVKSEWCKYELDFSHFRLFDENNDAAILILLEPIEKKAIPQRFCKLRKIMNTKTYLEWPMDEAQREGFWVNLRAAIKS
Summary of the method: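 HEK-Blue hTLR2 cells exposed 18 h to compound (0.1–25 μM); SEAP in supernatant by QUANTI-Blue at OD 630 nm. Values normalized to PAM2CSK4 (10 ng/mL, 18 h) and expressed as mean percentage of three independent experiments.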

[17] = system: Macrophage; assay: Activation of TRIF dependent pathway in human THP-1 derived macrophages assessed as increase in IFNbeta mRNA expression measured 2 hrs post treatment by real-time PCR
[18] = target: Myeloid differentiation primary response protein MyD88 (Homo sapiens) (UniProt Q99836); assay: Activation of MyD88 dependent pathway in human THP-1 derived macrophages assessed as increase in IL-1 beta secretion measured after 18 hrs by ELISA; details: Macrophage, filed as activator
Summary of the method: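 THP-1 cells differentiated with PMA 25 ng/mL for 72 h, then rested 24 h in fresh medium before stimulation with compound (range 0.1–1 to 10–25 μM) in RPMI/10% FBS for 18 h. S-LPS and MPLA used as references. TNFα, IL-1β, IL-6 in supernatants quantified by sandwich ELISA at 450 nm (570 nm correction).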

[19] = target: Nuclear factor NF-kappa-B complex (Homo sapiens) (UniProt Q00653+P19838+Q04206); assay: Activation of NF-kappaB in LPS-stimulated HEK-Blue hTLR4 cells assessed as increase in release of SEAP reporter protein level incubated for 18 hrs by QUANTI-blue assay; format: cell-based; details: filed as activator
Chain of Nuclear factor NF-kappa-B complex (Homo sapiens) (P19838 whole entry, looked up): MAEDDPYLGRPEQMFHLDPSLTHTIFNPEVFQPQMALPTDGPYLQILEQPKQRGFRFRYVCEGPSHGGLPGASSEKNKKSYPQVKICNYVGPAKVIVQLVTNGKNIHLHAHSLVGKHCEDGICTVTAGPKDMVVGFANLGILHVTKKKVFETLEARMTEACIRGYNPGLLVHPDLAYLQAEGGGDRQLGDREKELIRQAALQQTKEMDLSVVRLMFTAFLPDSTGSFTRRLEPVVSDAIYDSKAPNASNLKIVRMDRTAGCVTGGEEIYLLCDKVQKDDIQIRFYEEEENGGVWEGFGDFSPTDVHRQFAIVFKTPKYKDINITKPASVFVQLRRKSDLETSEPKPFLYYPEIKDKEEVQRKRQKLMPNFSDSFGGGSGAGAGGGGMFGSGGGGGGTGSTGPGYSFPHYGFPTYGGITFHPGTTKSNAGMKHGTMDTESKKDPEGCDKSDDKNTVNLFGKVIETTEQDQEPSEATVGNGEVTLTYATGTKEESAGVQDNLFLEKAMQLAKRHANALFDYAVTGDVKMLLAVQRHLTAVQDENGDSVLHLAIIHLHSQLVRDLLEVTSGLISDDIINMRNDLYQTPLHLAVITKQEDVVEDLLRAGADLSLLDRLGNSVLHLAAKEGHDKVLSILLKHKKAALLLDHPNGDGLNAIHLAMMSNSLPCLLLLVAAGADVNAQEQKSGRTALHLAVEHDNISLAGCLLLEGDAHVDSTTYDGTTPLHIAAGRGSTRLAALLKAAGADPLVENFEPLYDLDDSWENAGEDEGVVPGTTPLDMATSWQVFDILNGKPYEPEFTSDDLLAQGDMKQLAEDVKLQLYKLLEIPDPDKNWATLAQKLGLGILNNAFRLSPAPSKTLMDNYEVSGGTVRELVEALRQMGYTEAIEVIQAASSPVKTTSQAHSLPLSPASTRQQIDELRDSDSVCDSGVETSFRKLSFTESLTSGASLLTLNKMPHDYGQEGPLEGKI
Chain of Nuclear factor NF-kappa-B complex (Homo sapiens) (Q00653 whole entry, looked up): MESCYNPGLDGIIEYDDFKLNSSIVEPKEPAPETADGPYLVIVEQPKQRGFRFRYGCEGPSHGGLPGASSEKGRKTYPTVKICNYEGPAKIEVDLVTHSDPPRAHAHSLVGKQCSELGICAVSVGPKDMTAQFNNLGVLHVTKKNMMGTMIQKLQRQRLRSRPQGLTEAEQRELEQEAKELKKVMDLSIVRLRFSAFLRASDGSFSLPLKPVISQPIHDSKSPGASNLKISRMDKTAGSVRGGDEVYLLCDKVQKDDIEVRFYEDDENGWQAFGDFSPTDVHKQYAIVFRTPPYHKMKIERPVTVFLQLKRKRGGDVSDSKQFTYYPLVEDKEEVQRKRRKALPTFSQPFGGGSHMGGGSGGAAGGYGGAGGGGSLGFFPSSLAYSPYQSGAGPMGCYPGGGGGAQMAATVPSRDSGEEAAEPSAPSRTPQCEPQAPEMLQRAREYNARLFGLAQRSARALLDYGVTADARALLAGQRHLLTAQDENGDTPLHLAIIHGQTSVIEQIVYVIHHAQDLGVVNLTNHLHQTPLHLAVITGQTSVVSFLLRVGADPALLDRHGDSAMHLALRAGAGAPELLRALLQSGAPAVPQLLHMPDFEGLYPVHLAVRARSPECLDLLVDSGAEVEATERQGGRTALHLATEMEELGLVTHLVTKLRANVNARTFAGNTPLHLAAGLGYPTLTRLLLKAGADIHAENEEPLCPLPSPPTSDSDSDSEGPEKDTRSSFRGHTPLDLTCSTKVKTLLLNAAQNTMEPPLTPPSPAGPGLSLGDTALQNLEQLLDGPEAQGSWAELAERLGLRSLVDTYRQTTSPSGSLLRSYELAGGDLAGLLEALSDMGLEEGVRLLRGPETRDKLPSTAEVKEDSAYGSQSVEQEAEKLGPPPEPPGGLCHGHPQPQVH
Chain of Nuclear factor NF-kappa-B complex (Homo sapiens) (Q04206 whole entry, looked up): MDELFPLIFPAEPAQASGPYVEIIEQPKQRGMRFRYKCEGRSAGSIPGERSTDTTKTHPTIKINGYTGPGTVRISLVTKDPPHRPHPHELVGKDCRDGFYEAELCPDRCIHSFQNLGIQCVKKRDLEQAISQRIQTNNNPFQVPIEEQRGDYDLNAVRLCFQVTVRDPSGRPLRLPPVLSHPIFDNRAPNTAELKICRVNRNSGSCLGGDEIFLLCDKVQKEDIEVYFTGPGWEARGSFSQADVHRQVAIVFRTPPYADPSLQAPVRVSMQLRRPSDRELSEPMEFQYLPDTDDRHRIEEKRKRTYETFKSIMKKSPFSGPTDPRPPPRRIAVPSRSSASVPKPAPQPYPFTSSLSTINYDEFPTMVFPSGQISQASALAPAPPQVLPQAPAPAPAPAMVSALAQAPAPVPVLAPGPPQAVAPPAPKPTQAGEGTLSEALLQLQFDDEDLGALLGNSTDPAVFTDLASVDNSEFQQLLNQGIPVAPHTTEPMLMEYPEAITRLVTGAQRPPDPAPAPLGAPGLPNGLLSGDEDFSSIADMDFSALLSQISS
Summary of the method: as §5

[20] = Toxicity in C57BL/6 […] assessed as local response at injection site at 10 ug observed daily for 7 days; details: mouse, in vivo, 168 h; dose 10 µg, time 7 day
Summary of the method: as §1

[21] = system: Macrophage; assay: Induction of IL-1beta production in human THP-1 derived macrophages assessed as secretion of IL-1beta mature form in supernatant at 20 uM measured up to 18 hrs by ELISA; format: functional, tissue-based; details: time hrs <=18
Summary of the method: as §3

Activity [1]: inactive
Activity [3]: Active
Ka [6]: 3.84 10^3(1/Ms)
Rmax [8]: 8.15 RU
Activity [11]: inactive
Kdiss [12]: 7.09 10^-4/s
Activity [15]: Active
Activity [16]: inactive
Activity [18]: Dose-Dependent Effect
Activity [19]: Dose-Dependent Effect
SMILES: CCCCCCCCCCCCCC(=O)N[C@H]1[C@@H](OP(=O)([O-])[O-])O[C@H](CO)[C@@H](OC(=O)CCCCCCCCCCCCC)[C@@H]1OC(=O)CCCCCCCCCCCCC.[Na+].[Na+]
Activity [2]: Non-Toxic
Activity [4]: inactive
Activity [5]: Active
Activity [7]: Dose-Dependent Effect
Activity [9]: Active
Activity [10]: Non-Toxic
Activity [13]: inactive
Activity [14]: Active
Activity [17]: inactive
Activity [20]: Non-Toxic
Activity [21]: inactive
